Measured values: PubChem BioAssay
Records with an inconclusive call do not appear.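 The calls were made as follows, unless noted: active = viability increase at or above a cutoff of the median across tested compounds plus 3 SD (cut at about 8.5% in these data, passing the limit was not always enough); inconclusive = some gains above the cutoff, reason not given; inactive = the rest.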

Assays:
[1] = S. cerevisiae growth inhibition in permissive medium (OD615), pilot counter-assay for S. cerevisiae lifespan shortening project, permissive growth control (AID 705;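 active = growth inhibition above 25% in both replicates, a cutoff set 3 SD above the mean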); details: OD615, 24 h, at 10 µM, hits give high values
How it was run: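 System: S. cerevisiae with engineered DeaD lifespan system / Measured by: absorbance (optical density) at 615 nm / Read-out: reduction in yeast growth (OD615) / Times: 4 h cell pre-growth, 24 h exposure at 30 °C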

[2] = S. cerevisiae growth inhibition in restrictive medium, OD615, pilot screen, restrictive growth control, yeast lifespan reduction project (AID 706;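 active = growth inhibition above a set limit, 3 SD over mean compound inhibition, in both replicates, cut at about 43% in these data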;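 also: modified DeaD lifespan yeast strain shifted to restrictive glucose medium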); details: OD615, 48 h, at 10 µM, hits give high values
How it was run: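 System: Engineered S. cerevisiae DeaD strain | Buffer or medium: Glucose-based CSMM-D restrictive medium | Schedule: 4 h pre-incubation, 48 h exposure at 30 °C | Technique: Optical density at 615 nm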

[3] = doxorubicin toxicity protection in MRP-1 cells – H69AR cells, CellTiter-Glo, duplicate, MRP-1 activator project, pilot screen (AID 807); details: H69AR viability with doxorubicin, CellTiter-Glo luminescence; at 10 µM; hits give high values;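 also: compound pretreatment 18-22 h then 72 h combined with doxorubicin; 0% = doxorubicin alone and 100% = vehicle without doxorubicin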
[4] = viability of HCT116 without oncogenic beta-catenin – human colon tumor cells, pilot screen (AID 823;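 active = cell viability at or below a set limit in both duplicate runs, the limit being the all-compound median minus 4 SD, cut at about 23% in these data, passing the limit was not always enough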;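 also: 0% = wells killed by 20 µM Hyamine and 100% = untreated DMSO cell wells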); details: HCT116 beta-catenin knockout viability, CellTiter-Glo, 60 h; at 10 µM; hits give low values
[5] = viability of PTEN-null HCT116 cells – cell-based, HCT116 clonal line, CellTiter-Glo, pilot screen (AID 824;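 active = viability at or below 27.92% in each of two runs, the all-compound median minus 4 SD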;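 also: 0% = 20 µM Hyamine control and 100% = vehicle cell control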); details: HCT116 PTEN-deleted viability, 60 h, at 10 µM, hits give low values
[6] = RAM pathway blockade in budding yeast – dse1pr::URA3 reporter, 5-FOA selection, pilot screen (AID 869;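 active = inhibition over a set limit, the all-compound mean plus 3 SD, in both replicate runs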;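 also: 0% = DMSO wells with no growth and 100% = 10 µM 1-NA-PP1 with full growth; RAM network block rescues cells from 5-FOA so hits raise OD615 growth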); details: S. cerevisiae dse1pr::URA3 5-FOA growth, OD615, 2 d; at 10 µM; hits give high values; strain carries analog-sensitive mutant Cbk1 kinase
[7] = RAM signaling pathway blockade in yeast – S. cerevisiae, Pdr1DBD-CYC8 efflux-inhibited sensitized strain, primary screen (AID 1298;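 active = RAM network inhibition above 8.4% in each of two replicates, 3 SD over the compound average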;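 also: 0% = DMSO untreated cells without growth and 100% = 10 µM 1-NA-PP1 full growth; higher means more yeast growth rescued from 5-FOA killing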); details: S. cerevisiae cbk1-as DSE1-URA3 strain, 5-FOA growth OD615, 2 d; at 50 µM; hits give high values

COc1ccccc1C1C=C(c2ccccc2)Nc2nnnn21 (configuration not stated)
inactive: growth inhibition [1] -4.73% | growth inhibition [2] 4.88% | viability increase [3] -0.25% | viability [4] 72.2% | viability [5] 83.7% | inhibition [6] 0.05% | RAM network inhibition [7] 5.5%

O=C(Oc1ccc2c(=O)c(Cl)coc2c1)c1ccncc1
inactive: growth inhibition [1] -0.185% | growth inhibition [2] 7.12% | viability increase [3] -4.3% | viability [4] 90.4% | viability [5] 99.2% | inhibition [6] 0.015% | RAM network inhibition [7] -0.99%

COc1cc(C(=O)n2nc(C)cc2C)cc(OC)c1OC
inactive: growth inhibition [1] -9.3% | growth inhibition [2] -12.6% | viability increase [3] -0.4% | viability [4] 99.5% | viability [5] 98.9% | inhibition [6] 1.08% | RAM network inhibition [7] 2.67%

CCOC(=O)N1CCN(Cc2nc3c(c(=O)n(C)c(=O)n3C)n2CCC(C)C)CC1
inactive: growth inhibition [1] -5% | growth inhibition [2] -10.9% | viability increase [3] -4.73% | viability [4] 97.3% | viability [5] 99.9% | inhibition [6] 0.37% | RAM network inhibition [7] 8.2%

CC(NC(=O)Cn1cc2c(n1)CCCCC2)c1ccccc1 (configuration not stated)
inactive: growth inhibition [1] -0.875% | growth inhibition [2] 2.88% | viability increase [3] 3.53% | viability [4] 101% | viability [5] 100% | inhibition [6] -0.32% | RAM network inhibition [7] 0.87%

CC1=C(C(=O)OC(C)C)C(c2c[nH]c3ccccc23)n2ncnc2N1 (configuration not stated)
inactive: growth inhibition [1] -5.16% | growth inhibition [2] -3.17% | viability increase [3] -1.69% | viability [4] 105% | viability [5] 97.1% | inhibition [6] 2.2% | RAM network inhibition [7] -0.16%

CCCCCn1c(NCc2ccco2)nc2ccccc21
inactive: growth inhibition [1] 0.22% | growth inhibition [2] 1.09% | viability increase [3] -5.56% | viability [4] 84.9% | viability [5] 72.9% | inhibition [6] 1.6% | RAM network inhibition [7] 1.9%

CCOC(=O)N1CCN(C(=O)c2cc3cc(Br)ccc3oc2=O)CC1
inactive: growth inhibition [1] -3.99% | growth inhibition [2] -17.6% | viability increase [3] -3.3% | viability [4] 94.9% | viability [5] 89.7% | inhibition [6] 0.665% | RAM network inhibition [7] -1.94%

Cc1ccc(N2C(=O)c3oc4ccccc4c(=O)c3C2c2cccnc2)nc1 (configuration not stated)
inactive: growth inhibition [1] -12.7% | growth inhibition [2] -4.26% | viability increase [3] 0.88% | viability [4] 99.3% | viability [5] 102% | inhibition [6] 1.04% | RAM network inhibition [7] 5.38%

Cc1cc(-c2nnc(-c3cc4ccccc4oc3=O)o2)c(C)n1-c1ccccc1
inactive: growth inhibition [1] -0.055% | growth inhibition [2] -2.88% | viability increase [3] -2.92% | viability [4] 79.7% | viability [5] 79.1% | inhibition [6] 3.04% | RAM network inhibition [7] 3.21%

O=c1cc(O)sc2ccccc12
inactive: growth inhibition [1] -4.72% | growth inhibition [2] -8.78% | viability increase [3] -2.09% | viability [4] 96.4% | viability [5] 94.4% | inhibition [6] 0.79% | RAM network inhibition [7] -0.87%

CCCc1cc(C(=O)N2CCN(C(c3ccccc3)c3ccccc3)CC2)no1
inactive: growth inhibition [1] -10.9% | growth inhibition [2] -6.91% | viability increase [3] 4.46% | viability [4] 98.7% | viability [5] 90.9% | inhibition [6] 0.485% | RAM network inhibition [7] 5.99%

CCCC(=O)Nc1cc(=O)n(C)c(=O)n1C
inactive: growth inhibition [1] -12.8% | growth inhibition [2] -4.53% | viability increase [3] -1.04% | viability [4] 103% | viability [5] 94.8% | inhibition [6] 0.76% | RAM network inhibition [7] -0.88%

O=C(NCCn1ccc2ccccc21)c1ccc(S(=O)(=O)N2CCOCC2)cc1
inactive: growth inhibition [1] 3.54% | growth inhibition [2] -8.71% | viability increase [3] -2.92% | viability [4] 101% | viability [5] 96.7% | inhibition [6] 0.33% | RAM network inhibition [7] 6.66%

O=C(O)c1ccc(F)c(S(=O)(=O)Nc2ccccc2)c1
inactive: growth inhibition [1] -3.28% | growth inhibition [2] -2.19% | viability increase [3] 1.08% | viability [4] 96.2% | viability [5] 101% | inhibition [6] -0.93% | RAM network inhibition [7] -0.06%

CCOc1ccc(-n2c(SCc3ccc(C(=O)OC)o3)nc3c(c2=O)SCC3)cc1
inactive: growth inhibition [1] -21.2% | growth inhibition [2] -16.2% | viability increase [3] -2.41% | viability [4] 81.3% | viability [5] 72.7% | inhibition [6] 2.39% | RAM network inhibition [7] 6.94%
